This is an account of results in ChEMBL document CHEMBL4257579, “Analogs of penfluridol as chemotherapeutic agents with reduced central nervous system activity” (Bioorg Med Chem Lett, 2018).

In data set [1] the target is 5-hydroxytryptamine receptor 5A (Homo sapiens, UniProt P47898). As to the kind of experiment: Displacement of [3H]LSD from human 5-HT5A receptor expressed in Flp-In CHO cells by radioligand binding assay relative to control. The format is cell-based. The arrangement: concentration or dose not given beside the values. To be noted: concentration not given here. (In a radioligand displacement assay an active substance lowers the binding of a labelled ligand.)

The target in the next data set is D(3) dopamine receptor (Homo sapiens, UniProt P35462). As to the kind of experiment: Displacement of [3H]N-methylspiperone from human dopamine D3 receptor expressed in HEK293T cells by radioligand binding assay relative to control. The format is cell-based. The arrangement: concentration or dose not given beside the values. The conditions noted are these: concentration not given here.

The target in data set [2] is T1, 5-hydroxytryptamine receptor 7 (Homo sapiens, UniProt P34969). The experiment in a line: Displacement of [3H]LSD from human 5-HT7A receptor expressed in HEK cells by radioligand binding assay. It counts as cell-based.
A further data set deals with D(1A) dopamine receptor (Homo sapiens, UniProt P21728). The experiment in a line: Displacement of [3H]SCH23390 from human dopamine D1 receptor expressed in HEK293T cells by radioligand binding assay relative to control. It counts as cell-based. The arrangement: concentration or dose not given beside the values. To be noted: concentration not given here.
Data set [3] addresses T2, 5-hydroxytryptamine receptor 2C (Homo sapiens, UniProt P28335).
T2 sequence (P28335 whole entry): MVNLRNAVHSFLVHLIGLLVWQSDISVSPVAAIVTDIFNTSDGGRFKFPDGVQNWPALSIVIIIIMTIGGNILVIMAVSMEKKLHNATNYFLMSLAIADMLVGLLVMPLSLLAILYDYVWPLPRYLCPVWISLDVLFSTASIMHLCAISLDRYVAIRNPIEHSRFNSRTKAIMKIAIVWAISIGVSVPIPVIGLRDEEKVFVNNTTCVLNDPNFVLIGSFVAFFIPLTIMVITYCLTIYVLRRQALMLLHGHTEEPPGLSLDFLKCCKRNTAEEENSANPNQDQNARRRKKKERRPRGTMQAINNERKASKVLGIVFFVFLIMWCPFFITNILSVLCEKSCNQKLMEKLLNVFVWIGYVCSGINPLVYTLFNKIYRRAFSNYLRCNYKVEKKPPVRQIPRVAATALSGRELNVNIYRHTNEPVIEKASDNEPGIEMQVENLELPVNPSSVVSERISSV
As to the kind of experiment: Displacement of [3H]Mesulergine from human 5-HT2C receptor expressed in HEK293FlpIN cells by radioligand binding assay. The format is cell-based.

Data set [4] has as its target T3, Mu-type opioid receptor (Homo sapiens, UniProt P35372). As to the kind of experiment: Displacement of [3H]DAMGO from human MOR expressed in HEK cells by radioligand binding assay relative to control. It counts as cell-based. The arrangement: concentration or dose not given beside the values. To be noted: concentration not given here.
Data set [5] has as its system Lewis lung carcinoma cell line. The experiment in a line: Cytotoxicity against mouse LLC cells harboring […] assessed as reduction in cell viability after 72 hrs by MTT assay. The format is functional, cell-based. The method in brief: (§1)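 Cells exposed to compounds; viability read at 24, 48 and 72 h. Every experiment run in triplicate.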
A general note: Tetrazolium assays rely on reduction of a dye to a coloured formazan, in cell work by metabolically active cells.

Data set [6] has as its target T4, Sodium-dependent dopamine transporter (Homo sapiens, UniProt Q01959). The experiment in a line: Displacement of [3H]WIN35428 from human DAT expressed in HEK cells by radioligand binding assay relative to control. The format is cell-based.
The target of another data set is T5, D(4) dopamine receptor (Homo sapiens, UniProt P21917).
T5 sequence (P21917 whole entry): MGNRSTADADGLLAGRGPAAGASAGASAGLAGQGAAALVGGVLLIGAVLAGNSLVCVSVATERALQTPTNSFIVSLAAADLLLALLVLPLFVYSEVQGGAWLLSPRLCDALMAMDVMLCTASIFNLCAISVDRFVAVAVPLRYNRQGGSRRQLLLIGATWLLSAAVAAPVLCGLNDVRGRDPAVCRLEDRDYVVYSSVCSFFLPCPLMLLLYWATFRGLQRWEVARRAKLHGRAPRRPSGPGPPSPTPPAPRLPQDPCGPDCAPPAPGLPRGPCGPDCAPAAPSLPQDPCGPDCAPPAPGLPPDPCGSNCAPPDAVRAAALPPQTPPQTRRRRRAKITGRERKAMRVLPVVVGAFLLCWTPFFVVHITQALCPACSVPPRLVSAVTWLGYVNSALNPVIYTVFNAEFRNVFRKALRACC
As to the kind of experiment: Displacement of [3H]N-methylspiperone from human dopamine D4 receptor by radioligand binding assay.

The target in data set [7] is T4, Sodium-dependent dopamine transporter. The experiment in a line: Displacement of [3H]WIN35428 from human DAT expressed in HEK cells by radioligand binding assay. It counts as cell-based.
The target of data set [8] is Kappa-type opioid receptor (Homo sapiens, UniProt P41145). As to the kind of experiment: Displacement of [3H]U69593 from KOR (unknown origin) expressed in HEK cells by radioligand binding assay relative to control. It counts as cell-based. The arrangement: concentration or dose not given beside the values. To be noted: concentration not given here.
The subject of the next data set is MDA-MB-231. The experiment in a line: Cytotoxicity against human MDA-MB-231 cells assessed as reduction in cell viability after 48 hrs by MTT assay. The format is functional, cell-based. The conditions noted are these: MDA-MB-231, 48 h. In short, it runs like this:
as §1

The next data set concerns NIH3T3. As to the kind of experiment: Cytotoxicity against mouse NIH/3T3 cells assessed as reduction in cell viability after 24 hrs by MTT assay. It counts as cell-based. To be noted: NIH3T3, 24 h. In short, it runs like this: as §1
Data set [9] has as its target T1, 5-hydroxytryptamine receptor 7. The experiment in a line: Displacement of [3H]LSD from human 5-HT7A receptor expressed in HEK cells by radioligand binding assay relative to control. It counts as cell-based.
For data set [10], the target named is Delta-type opioid receptor (Homo sapiens, UniProt P41143). The experiment in a line: Displacement of [3H]DADLE from human DOR expressed in HEK cells by radioligand binding assay. It counts as cell-based. To be noted: read-out: Ki.
Data set [11] concerns the target T3, Mu-type opioid receptor. The experiment in a line: Displacement of [3H]DAMGO from human MOR expressed in HEK cells by radioligand binding assay. It counts as cell-based.
Data set [12] concerns Lewis lung carcinoma cell line. The experiment in a line: Cytotoxicity against mouse LLC cells harboring […] assessed as reduction in cell viability after 24 hrs by MTT assay. It counts as functional, cell-based. The method in brief:
as §1

The target in data set [13] is T6, 5-hydroxytryptamine receptor 1A (Homo sapiens, UniProt P08908).
T6 sequence (P08908 whole entry): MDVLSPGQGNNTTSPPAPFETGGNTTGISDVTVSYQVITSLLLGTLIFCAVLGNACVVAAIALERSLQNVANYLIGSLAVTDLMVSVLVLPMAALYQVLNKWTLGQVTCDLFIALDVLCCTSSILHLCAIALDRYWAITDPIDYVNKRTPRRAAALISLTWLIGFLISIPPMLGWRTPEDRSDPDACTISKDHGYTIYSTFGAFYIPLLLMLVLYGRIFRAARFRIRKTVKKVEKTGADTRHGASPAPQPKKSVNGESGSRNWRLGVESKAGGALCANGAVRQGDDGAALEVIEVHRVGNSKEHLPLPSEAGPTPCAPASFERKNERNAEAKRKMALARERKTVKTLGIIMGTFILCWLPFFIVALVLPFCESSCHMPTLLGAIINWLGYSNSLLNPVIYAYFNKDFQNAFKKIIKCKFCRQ
As to the kind of experiment: Displacement of [3H]-Way100635 from human 5HT1A receptor expressed in stable CHO cell membranes by radioligand binding assay.

The target in data set [14] is T7, 5-hydroxytryptamine receptor 2C (Homo sapiens) (UniProt P28335).
T7 sequence (whole entry): T2 sequence (P28335 whole entry)
As to the kind of experiment: Displacement of [3H]Mesulergine from human 5-HT2C receptor expressed in HEK293FlpIN cells by radioligand binding assay relative to control. The format is cell-based. More on the design: concentration or dose not given beside the values. To be noted: concentration not given here.

For data set [15], the system named is Lewis lung carcinoma cell line. The experiment in a line: Cytotoxicity against mouse LLC cells harboring […] assessed as reduction in cell viability after 48 hrs by MTT assay. The format is functional, cell-based. The method in brief: as §1
In data set [16] the target is 5-hydroxytryptamine receptor 2A (Homo sapiens, UniProt P28223). As to the kind of experiment: Displacement of [3H]Ketanserin from 5-HT2A receptor (unknown origin) by radioligand binding assay relative to control. More on the design: concentration or dose not given beside the values. To be noted: concentration not given here.
Data set [17] addresses 5-hydroxytryptamine receptor 1D (Homo sapiens, UniProt P28221). The experiment in a line: Displacement of [3H]5-CT from human 5-HT1D receptor expressed in HEK293T cells by radioligand binding assay. It counts as cell-based. To be noted: read-out: Ki.

pIC50, pKi: −log10 of the molar value.

One may read the inhibition as the change of the read-out against control, counted positive when it falls. Usually pKi stands for −log10 of the Ki, conventionally taken in molar units. As a reminder, the pIC50 is −log10 of the IC50, conventionally taken in molar units.

T1 sequence (P34969 whole entry): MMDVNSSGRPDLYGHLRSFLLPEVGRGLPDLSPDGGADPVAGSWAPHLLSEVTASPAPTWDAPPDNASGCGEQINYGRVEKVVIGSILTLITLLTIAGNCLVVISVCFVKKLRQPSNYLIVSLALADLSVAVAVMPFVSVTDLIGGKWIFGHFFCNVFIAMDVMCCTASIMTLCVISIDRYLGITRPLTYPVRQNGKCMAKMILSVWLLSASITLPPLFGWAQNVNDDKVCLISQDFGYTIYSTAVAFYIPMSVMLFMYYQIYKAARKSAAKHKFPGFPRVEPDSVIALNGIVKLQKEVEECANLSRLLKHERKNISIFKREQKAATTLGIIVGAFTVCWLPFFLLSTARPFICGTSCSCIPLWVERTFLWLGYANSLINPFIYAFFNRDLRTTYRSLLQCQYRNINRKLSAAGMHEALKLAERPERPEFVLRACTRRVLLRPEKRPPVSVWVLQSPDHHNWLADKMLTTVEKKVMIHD
T4 sequence (Q01959 whole entry): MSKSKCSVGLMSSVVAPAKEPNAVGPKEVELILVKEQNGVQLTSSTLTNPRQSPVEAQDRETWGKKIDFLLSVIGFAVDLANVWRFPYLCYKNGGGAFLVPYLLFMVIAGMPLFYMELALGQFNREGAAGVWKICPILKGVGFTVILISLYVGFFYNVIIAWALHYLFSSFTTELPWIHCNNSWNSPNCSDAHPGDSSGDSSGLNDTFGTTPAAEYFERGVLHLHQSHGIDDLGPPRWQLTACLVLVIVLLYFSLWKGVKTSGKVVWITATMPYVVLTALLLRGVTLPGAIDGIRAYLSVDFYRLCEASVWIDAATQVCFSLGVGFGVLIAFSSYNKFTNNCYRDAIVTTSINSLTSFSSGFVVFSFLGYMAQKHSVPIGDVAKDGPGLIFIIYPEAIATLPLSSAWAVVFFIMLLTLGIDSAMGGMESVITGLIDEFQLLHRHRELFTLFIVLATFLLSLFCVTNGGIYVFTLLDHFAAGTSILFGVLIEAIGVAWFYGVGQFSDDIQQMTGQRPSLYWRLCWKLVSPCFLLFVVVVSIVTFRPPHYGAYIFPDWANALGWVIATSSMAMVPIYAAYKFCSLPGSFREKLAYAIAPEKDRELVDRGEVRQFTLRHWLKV
T3 sequence (P35372 whole entry): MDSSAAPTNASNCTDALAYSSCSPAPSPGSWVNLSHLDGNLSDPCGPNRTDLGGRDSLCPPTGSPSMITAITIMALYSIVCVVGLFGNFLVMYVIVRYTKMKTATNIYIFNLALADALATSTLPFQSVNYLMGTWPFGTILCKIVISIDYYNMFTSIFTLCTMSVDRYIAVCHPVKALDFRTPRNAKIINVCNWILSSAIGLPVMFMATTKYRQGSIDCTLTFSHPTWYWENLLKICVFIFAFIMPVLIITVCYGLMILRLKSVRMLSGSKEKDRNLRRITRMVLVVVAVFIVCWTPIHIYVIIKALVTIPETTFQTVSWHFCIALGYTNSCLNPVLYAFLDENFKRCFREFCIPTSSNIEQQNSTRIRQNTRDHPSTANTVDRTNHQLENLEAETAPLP
Chain of D(3) dopamine receptor (P35462 whole entry): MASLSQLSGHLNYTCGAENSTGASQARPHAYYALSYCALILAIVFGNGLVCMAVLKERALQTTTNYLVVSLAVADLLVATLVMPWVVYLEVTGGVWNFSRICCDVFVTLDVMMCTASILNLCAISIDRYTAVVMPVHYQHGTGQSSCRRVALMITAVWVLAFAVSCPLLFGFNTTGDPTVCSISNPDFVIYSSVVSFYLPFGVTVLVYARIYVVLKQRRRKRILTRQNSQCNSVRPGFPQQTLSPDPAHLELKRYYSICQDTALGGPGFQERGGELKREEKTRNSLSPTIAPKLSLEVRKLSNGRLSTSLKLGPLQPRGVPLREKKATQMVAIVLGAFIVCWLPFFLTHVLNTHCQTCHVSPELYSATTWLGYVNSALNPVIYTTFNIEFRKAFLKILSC
Chain of 5-hydroxytryptamine receptor 2A (P28223 whole entry): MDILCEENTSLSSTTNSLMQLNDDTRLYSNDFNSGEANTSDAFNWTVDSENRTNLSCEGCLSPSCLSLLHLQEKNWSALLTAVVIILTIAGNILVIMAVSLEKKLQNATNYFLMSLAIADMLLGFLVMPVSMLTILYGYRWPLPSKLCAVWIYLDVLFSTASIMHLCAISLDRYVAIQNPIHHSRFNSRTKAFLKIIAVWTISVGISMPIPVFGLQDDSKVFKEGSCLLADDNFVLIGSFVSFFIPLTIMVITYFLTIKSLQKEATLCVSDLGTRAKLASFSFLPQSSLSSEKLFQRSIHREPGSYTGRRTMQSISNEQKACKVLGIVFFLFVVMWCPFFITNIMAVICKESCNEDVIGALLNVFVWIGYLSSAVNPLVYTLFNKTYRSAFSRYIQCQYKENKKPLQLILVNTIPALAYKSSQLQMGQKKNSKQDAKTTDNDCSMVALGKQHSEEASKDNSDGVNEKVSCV
Chain of D(1A) dopamine receptor (P21728 whole entry): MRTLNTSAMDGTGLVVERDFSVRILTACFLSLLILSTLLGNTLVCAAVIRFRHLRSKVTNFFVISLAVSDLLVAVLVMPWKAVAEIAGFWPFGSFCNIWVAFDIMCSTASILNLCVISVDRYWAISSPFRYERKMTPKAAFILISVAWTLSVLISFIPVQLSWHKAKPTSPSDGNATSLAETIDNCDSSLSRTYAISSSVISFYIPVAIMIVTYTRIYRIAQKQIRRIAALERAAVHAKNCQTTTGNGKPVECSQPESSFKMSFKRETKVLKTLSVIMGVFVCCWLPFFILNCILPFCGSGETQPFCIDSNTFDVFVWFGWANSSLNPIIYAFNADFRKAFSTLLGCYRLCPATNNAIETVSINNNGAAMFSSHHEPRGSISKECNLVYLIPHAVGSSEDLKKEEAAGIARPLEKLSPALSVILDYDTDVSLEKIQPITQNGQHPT
Chain of Kappa-type opioid receptor (P41145 whole entry): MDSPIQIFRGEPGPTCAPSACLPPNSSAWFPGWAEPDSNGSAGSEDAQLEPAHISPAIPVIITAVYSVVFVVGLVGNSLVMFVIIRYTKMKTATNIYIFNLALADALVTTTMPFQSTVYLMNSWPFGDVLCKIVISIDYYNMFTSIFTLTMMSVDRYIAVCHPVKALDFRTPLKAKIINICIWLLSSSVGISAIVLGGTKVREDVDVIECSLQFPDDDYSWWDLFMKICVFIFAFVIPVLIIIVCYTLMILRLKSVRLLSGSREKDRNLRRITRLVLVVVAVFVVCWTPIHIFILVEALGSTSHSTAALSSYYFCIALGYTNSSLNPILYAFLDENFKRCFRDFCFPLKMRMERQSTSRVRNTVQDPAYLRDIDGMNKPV
Chain of 5-hydroxytryptamine receptor 5A (P47898 whole entry): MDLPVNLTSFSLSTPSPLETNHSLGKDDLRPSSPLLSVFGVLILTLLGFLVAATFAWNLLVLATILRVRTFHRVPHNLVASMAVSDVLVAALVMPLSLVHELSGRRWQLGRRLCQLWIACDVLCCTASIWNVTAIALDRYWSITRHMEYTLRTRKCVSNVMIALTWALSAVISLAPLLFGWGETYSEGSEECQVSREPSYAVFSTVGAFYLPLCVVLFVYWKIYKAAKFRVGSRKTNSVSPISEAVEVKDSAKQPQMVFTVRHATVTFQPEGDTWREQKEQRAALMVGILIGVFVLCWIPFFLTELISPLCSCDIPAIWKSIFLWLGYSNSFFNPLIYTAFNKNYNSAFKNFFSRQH
Chain of Delta-type opioid receptor (P41143 whole entry): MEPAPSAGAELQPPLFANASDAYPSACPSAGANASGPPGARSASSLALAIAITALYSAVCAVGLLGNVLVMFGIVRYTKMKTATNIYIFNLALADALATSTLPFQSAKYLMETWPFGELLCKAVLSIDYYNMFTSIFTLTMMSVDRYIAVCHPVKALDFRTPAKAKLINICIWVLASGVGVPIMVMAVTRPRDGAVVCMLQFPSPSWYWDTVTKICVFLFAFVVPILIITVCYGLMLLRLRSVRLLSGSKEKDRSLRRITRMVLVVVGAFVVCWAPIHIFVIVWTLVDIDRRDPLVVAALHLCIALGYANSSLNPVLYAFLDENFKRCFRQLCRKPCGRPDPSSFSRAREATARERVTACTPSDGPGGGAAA
Chain of 5-hydroxytryptamine receptor 1D (P28221 whole entry): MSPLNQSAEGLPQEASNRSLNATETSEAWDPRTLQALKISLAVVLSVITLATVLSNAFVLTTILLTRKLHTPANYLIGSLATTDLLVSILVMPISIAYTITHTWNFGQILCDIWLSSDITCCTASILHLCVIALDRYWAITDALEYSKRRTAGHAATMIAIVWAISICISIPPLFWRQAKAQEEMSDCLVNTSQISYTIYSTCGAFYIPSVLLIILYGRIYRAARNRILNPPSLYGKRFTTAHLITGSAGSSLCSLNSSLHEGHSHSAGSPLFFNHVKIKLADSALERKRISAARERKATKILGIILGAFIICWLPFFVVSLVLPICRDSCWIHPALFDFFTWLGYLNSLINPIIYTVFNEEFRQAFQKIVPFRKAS

For `OC1(c2ccc(Cl)c(C(F)(F)F)c2)CCN(CCCCN(c2ccc(F)cc2)c2ccc(F)cc2)CC1`, the inhibition in [1] stood at 50%; on D(3) dopamine receptor, 82.5%; on D(1A) dopamine receptor, 77.9%; at Mu-type opioid receptor [4], 61.5%; in [8], 70.3%; in [14], 77.5%. This compound displayed an inhibition in data set [16] of 92.6%. Also, the pKi was 6.09 in data set [2]; 5.95 in [3]; 5.00 at D(4) dopamine receptor; 5.00 in data set [7]; 5.00 in data set [10]; 5.00 on Mu-type opioid receptor [11]. Further, the pKi in [13] was 5.96; in [17], 5.97. The pIC50 in [5] was 5.09; in the data set on MDA-MB-231, 4.94; in the data set with NIH3T3, 4.92; in [12], 4.97; in data set [15] it was 4.97. In addition, the “inhibition (INH)” value in data set [6] amounted to 86.6%; in [9], 57.1%.

As for `OC1(c2ccc(Cl)c(C(F)(F)F)c2)CCN(CCCCC(c2ccc(F)cc2)c2ccc(F)cc2)CC1`, the inhibition in data set [1] stood at 75.8%; at D(3) dopamine receptor it was 95.7%; on D(1A) dopamine receptor, 92.6%; on Mu-type opioid receptor [4], 89%; in data set [8], 96%; in data set [14], 89%. Further, the inhibition in data set [16] stood at 96.3%. The pKi was 6.01 in [2]; 5.77 in data set [3]; 6.41 on D(4) dopamine receptor; 6.28 in data set [7]; 5.85 in data set [10]; 6.45 at Mu-type opioid receptor [11]. The pKi was 5.86 in data set [13] and 6.07 in data set [17]. For the same compound, the pIC50 in data set [5] was 5.38; in the data set with MDA-MB-231 it was 5.24; in the data set with NIH3T3, 5.19; in [12], 5.25; in data set [15], 5.39. For the same compound, the “inhibition (INH)” value in [6] is on record as 91.6%; in [9], 84.9%.
